Test results from ChEMBL document CHEMBL3576866, “Discovery of a Cyclic Boronic Acid β-Lactamase Inhibitor (RPX7009) with Utility vs Class A Serine Carbapenemases” (J Med Chem, 2015).

What was measured:
[1] = tested on: Klebsiella pneumoniae; assay: Inhibition of Klebsiella pneumoniae KP1087 SHV-11 assessed as biapenem MIC at 4 ug/ml by broth microdilution method
Outline: (§1)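 CLSI broth microdilution (M07-A9) against clinical K. pneumoniae strain KP1087 (KPC-2, CTX-M-15, SHV-11, TEM-1); carbapenem MIC (μg/mL) read with the inhibitor held at a fixed 4 μg/mL, alongside carbapenem alone.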

[2] = tested on: Klebsiella oxytoca; assay: Inhibition of Klebsiella oxytoca KX1017 OXA-2 assessed as meropenem MIC at 4 ug/ml by broth microdilution method
[3] = tested on: Klebsiella oxytoca; assay: Inhibition of Klebsiella oxytoca KX1019 OXA-2 assessed as meropenem MIC at 4 ug/ml by broth microdilution method
[4] = biological target: Plasminogen (Homo sapiens, UniProt P00747); assay: Inhibition of plasmin (unknown origin) using H-D-VLK-pNA as substrate preincubated for 10 mins followed by substrate addition measured for 30 mins by spectrophotometric analysis
Outline: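 Commercial plasmin in 100 mM Tris-HCl, pH 7.5, 100 mM NaCl. Exposed 10 min at 37 °C to varied inhibitor concentrations before H-D-VLK-pNA (listed at 200 μM), then absorbance read over 30 min. Rates were vs a no-treatment control; IC50 is the concentration giving 50% inhibition.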

[5] = biological target: Prothrombin (Homo sapiens, UniProt P00734); assay: Inhibition of thrombin (unknown origin) using Benz-FVR-AMC as substrate preincubated for 10 mins followed by substrate addition measured for 30 mins by spectrophotometric analysis
Outline: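 Thrombin, from a commercial source, in 20 mM Tris-HCl, pH 8, 150 mM NaCl, 2.5 mM CaCl2. Preincubated with inhibitor at various concentrations for 10 min at 37 °C. Benz-FVR-AMC (listed at 10 μM) was then added and the signal monitored for 30 min. Rates were relative to untreated; IC50 is the concentration giving 50% inhibition.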

[6] = Volume of distribution in rat at 100 mg/kg, iv administered as 0.5 hrs infusion by HPLC-MS method; type: ADME, organism-based; conditions: in vivo
[7] = Clearance in rat at 100 mg/kg, iv administered as 0.5 hrs infusion by HPLC-MS method; type: ADME, organism-based; conditions: in vivo
[8] = Cmax in rat at 300 mg/kg, iv administered as 0.5 hrs infusion by HPLC-MS method; type: ADME, organism-based; parameters: dose 300 mg/kg, route intravenous; conditions: in vivo
[9] = Clearance in rat at 300 mg/kg, iv administered as 0.5 hrs infusion by HPLC-MS method; type: ADME, organism-based; conditions: in vivo
[10] = Cmax in human at 1 g administered as 3 hrs of infusion; type: ADME, organism-based; parameters: dose 1 g; conditions: in vivo, iv
[11] = Half life in human at 1 g administered as 3 hrs of infusion; type: ADME, organism-based; conditions: in vivo, iv
[12] = tested on: Klebsiella pneumoniae; assay: Inhibition of Klebsiella pneumoniae KP1009 CTX-M-15 assessed as cefepime MIC at 4 ug/ml by broth microdilution method
[13] = tested on: Klebsiella oxytoca; assay: Inhibition of Klebsiella oxytoca KX1017 SHV-30 assessed as biapenem MIC at 4 ug/ml by broth microdilution method
[14] = biological target: Beta lactamase TEM-1 (Klebsiella pneumoniae) (UniProt Q7B899); assay: Inhibition of Klebsiella pneumoniae KP1083 TEM-1 assessed as biapenem MIC at 4 ug/ml by broth microdilution method
Outline: (§2)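 CLSI broth microdilution (M07-A9, 2012) MIC of the carbapenem against clinical serine carbapenemase-producing strain, tested alone and with the inhibitor held at a fixed 4 μg/mL.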

[15] = biological target: Beta-lactamase (Klebsiella pneumoniae) (UniProt Q93LQ9); assay: Inhibition of Klebsiella pneumoniae KP1084 KPC-3 assessed as ertapenem MIC at 4 ug/ml by broth microdilution method; outline: as §2
[16] = biological target: T1, Class A carbapenemase (Enterobacter cloacae) (UniProt A7WP95); assay: Inhibition of Enterobacter cloacae ECL1058 KPC-3 assessed as ertapenem MIC at 4 ug/ml by broth microdilution method
T1 sequence (whole entry): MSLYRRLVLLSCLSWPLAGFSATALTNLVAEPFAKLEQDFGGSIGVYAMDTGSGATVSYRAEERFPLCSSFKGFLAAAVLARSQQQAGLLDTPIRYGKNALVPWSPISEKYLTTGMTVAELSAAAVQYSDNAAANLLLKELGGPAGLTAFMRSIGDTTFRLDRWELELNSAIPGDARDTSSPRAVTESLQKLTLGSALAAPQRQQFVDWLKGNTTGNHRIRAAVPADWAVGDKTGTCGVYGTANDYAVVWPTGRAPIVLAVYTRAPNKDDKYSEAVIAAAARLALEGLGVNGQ

[17] = tested on: Klebsiella pneumoniae; assay: Inhibition of Klebsiella pneumoniae KP1008 KPC-2 assessed as imipenem MIC at 4 ug/ml by broth microdilution method; outline: as §2
[18] = tested on: Klebsiella pneumoniae; assay: Inhibition of Klebsiella pneumoniae KP1088 SHV-11 assessed as imipenem MIC at 4 ug/ml by broth microdilution method
Outline: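 CLSI broth microdilution (M07-A9, 2012) against the clinical K. pneumoniae isolate. Carbapenem MICs were read alone and with 9f held at a fixed 4 μg/mL.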

[19] = tested on: Klebsiella oxytoca; assay: Inhibition of Klebsiella oxytoca KX1017 SHV-30 assessed as ertapenem MIC at 4 ug/ml by broth microdilution method
[20] = tested on: Klebsiella pneumoniae; assay: Inhibition of Klebsiella pneumoniae KP1004 KPC-2 assessed as ertapenem MIC at 4 ug/ml by broth microdilution method; outline: as §2
[21] = tested on: Klebsiella pneumoniae; assay: Inhibition of Klebsiella pneumoniae KP1004 SHV-11 assessed as ertapenem MIC at 4 ug/ml by broth microdilution method; outline: as §2
[22] = tested on: Klebsiella pneumoniae; assay: Inhibition of Klebsiella pneumoniae KP1087 KPC-2 assessed as imipenem MIC at 4 ug/ml by broth microdilution method; outline: as §1
[23] = tested on: Klebsiella pneumoniae; assay: Inhibition of Klebsiella pneumoniae KP1087 CTX-M-15 assessed as imipenem MIC at 4 ug/ml by broth microdilution method
[24] = Inhibition of Escherichia coli recombinant CTX-M-15 assessed as substrate nitrocefin degradation preincubated for 10 mins followed by substrate addition measured every 10 secs for 10 mins by spectrophotometric analysis
Outline: (§3)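 β-Lactamases purified from overexpressing recombinant E. coli. Enzyme preincubated with inhibitor at varying concentrations for 10 min at room temperature in 50 mM Na phosphate pH 7.0, 0.1 mg/mL BSA. Then 50 μM nitrocefin (final) added and cleavage read at 490 nm every 10 s for 10 min. Ki derived by the Waley method.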

[25] = Inhibition of Escherichia coli recombinant SHV-12 assessed as substrate nitrocefin degradation preincubated for 10 mins followed by substrate addition measured every 10 secs for 10 mins by spectrophotometric analysis; outline: as §3

Beta lactamase TEM-1 (Klebsiella pneumoniae), sequence (Q7B899 as listed by the source): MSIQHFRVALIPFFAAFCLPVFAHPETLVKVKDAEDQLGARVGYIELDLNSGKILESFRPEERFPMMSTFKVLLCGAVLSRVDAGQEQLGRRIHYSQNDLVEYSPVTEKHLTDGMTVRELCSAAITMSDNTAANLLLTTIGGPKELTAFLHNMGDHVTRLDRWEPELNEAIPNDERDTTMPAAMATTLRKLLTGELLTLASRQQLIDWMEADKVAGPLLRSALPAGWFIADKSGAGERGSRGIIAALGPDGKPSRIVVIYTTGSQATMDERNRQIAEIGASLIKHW
Beta-lactamase (Klebsiella pneumoniae), sequence (Q93LQ9 as listed by the source): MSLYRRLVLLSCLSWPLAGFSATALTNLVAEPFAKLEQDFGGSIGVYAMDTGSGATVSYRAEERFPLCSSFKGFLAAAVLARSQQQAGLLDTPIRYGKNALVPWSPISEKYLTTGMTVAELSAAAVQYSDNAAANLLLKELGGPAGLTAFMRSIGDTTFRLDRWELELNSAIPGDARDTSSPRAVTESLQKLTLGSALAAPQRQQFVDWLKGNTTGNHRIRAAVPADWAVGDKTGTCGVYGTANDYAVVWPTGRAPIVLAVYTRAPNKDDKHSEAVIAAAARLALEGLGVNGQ
Plasminogen, sequence (P00747 97-580 limits assumed): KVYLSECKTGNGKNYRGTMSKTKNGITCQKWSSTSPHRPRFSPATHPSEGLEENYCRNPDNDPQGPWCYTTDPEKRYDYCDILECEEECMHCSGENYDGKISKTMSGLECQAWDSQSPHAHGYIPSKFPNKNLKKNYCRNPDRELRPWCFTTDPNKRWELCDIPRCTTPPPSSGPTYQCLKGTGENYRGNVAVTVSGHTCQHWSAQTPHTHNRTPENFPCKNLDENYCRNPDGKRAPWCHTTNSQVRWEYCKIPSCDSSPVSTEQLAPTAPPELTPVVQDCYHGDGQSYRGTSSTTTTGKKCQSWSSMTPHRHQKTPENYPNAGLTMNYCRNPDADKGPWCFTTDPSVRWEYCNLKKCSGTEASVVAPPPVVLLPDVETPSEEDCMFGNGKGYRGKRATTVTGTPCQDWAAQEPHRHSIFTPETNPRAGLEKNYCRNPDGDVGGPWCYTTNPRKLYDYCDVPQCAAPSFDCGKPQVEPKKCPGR
Plasminogen, sequence (P00747 581-810 limits assumed): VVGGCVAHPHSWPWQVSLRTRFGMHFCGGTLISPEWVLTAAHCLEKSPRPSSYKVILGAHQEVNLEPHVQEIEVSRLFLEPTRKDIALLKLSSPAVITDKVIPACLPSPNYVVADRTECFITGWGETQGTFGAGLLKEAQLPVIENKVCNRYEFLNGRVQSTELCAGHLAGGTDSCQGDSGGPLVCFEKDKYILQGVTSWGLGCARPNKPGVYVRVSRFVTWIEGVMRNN

O=C(O)C[C@@H]1CC[C@H](NC(=O)Cc2cccs2)B(O)O1 [VABORBACTAM]
MIC [1]: 0.25 µg/mL | MIC [2]: < 0.06 µg/mL | MIC [3]: < 0.06 µg/mL | IC50 [4]: > 1000 µM | IC50 [5]: > 1000 µM | Vd [6]: 0.97 L/kg | clearance [7]: 26.7 mL/min/kg | Cmax [8]: 735 µg/mL | clearance [9]: 21 mL/min/kg | Cmax [10]: 22 µg/mL | half-life [11]: 1.23 h | MIC [12]: 2 µg/mL | MIC [13]: < 0.06 µg/mL | MIC [14]: < 0.06 µg/mL | MIC [15]: 4 µg/mL | MIC [16]: 0.25 µg/mL | MIC [17]: ≤ 0.06 µg/mL | MIC [18]: ≤ 0.06 µg/mL | MIC [19]: 0.25 µg/mL | MIC [20]: ≤ 0.06 µg/mL | MIC [21]: ≤ 0.06 µg/mL | MIC [22]: 0.25 µg/mL | MIC [23]: 0.25 µg/mL | Ki [24]: 0.044 µM | Ki [25]: 0.029 µM
